Experimental data: ChEMBL document CHEMBL1134451, “Synthesis, cytotoxicity, and antitumor activity of copper(II) and iron(II) complexes of (4)N-azabicyclo[3.2.2]nonane thiosemicarbazones derived from acyl diazines” (J Med Chem, 2001)

Columns and labels:
lymphoma [1] = test: (§1) Percentage of cells in G2-M cell cycle phase of lymphoma cells after 48 hr treatment; type: functional; details: Homo sapiens
[2] = Mean IC50 value of the compound; type: functional
Method in brief: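 Geometric mean of clonogenic soft-agar IC50 values across the tumor xenografts tested: 10 raised to the mean of log IC50 over all xenografts.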

lymphoma [3] = test: (§2) Percentage of cells in S cell cycle phase of lymphoma cells after 24 hr treatment; type: functional; details: Homo sapiens
lymphoma [4] = test: (§3) Percentage of cells in S cell cycle phase of lymphoma cells after 48 hr treatment; type: functional; details: Homo sapiens
lymphoma [5] = test: (§4) Percentage of cells in G1 cell cycle phase of lymphoma cells after 24 hr treatment; type: functional; details: Homo sapiens
lymphoma [6] = test: (§5) Percentage of cells in G1 cell cycle phase of lymphoma cells after 48 hr treatment; type: functional; details: Homo sapiens
lymphoma [7] = test: (§6) Percentage of cells in G2-M cell cycle phase of lymphoma cells after 24 hr treatment; type: functional; details: Homo sapiens
[8] = Ratio of IC50 values was calculated by IC50 cytidine incorporation/IC50 cell proliferation; type: functional
Method in brief: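 Ratio of the [14C]cytidine-incorporation IC50 to the cell-proliferation IC50, both measured in Burkitt's lymphoma cells.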

PAXF546 = test: Inhibition of cell proliferation of human pancreas PAXF546 tumor xenograft in colony forming assay; type: functional, cell-based
[9] = Inhibition of [14C]-cytidine incorporation into DNA in Burkitt''s lymphoma cells; type: functional, cell-based, Homo sapiens
Method in brief: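 Intact exponentially growing Burkitt's lymphoma cells, (1-2)×10^6/mL, incubated with compound at 37 °C for 90 min, then 0.7 μCi [14C]cytidine added. Cells TCA-precipitated and RNase-treated in Tris-HCl pH 8 for 2 h at 37 °C, then reprecipitated with TCA. Pellet dissolved in NaOH and counted by scintillation. IC50 is the mean of two experiments run in duplicate.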

MCF7 = test: Inhibition of cell proliferation of human breast MCF7X tumor xenograft in colony forming assay; type: functional, cell-based
LXFS538 = test: Inhibition of cell proliferation of human lung small cell LXFS538 tumor xenograft in colony forming assay; type: functional, cell-based
MEXF276L = test: Inhibition of cell proliferation of human melanoma MEXF276L tumor xenograft in colony forming assay; type: functional, cell-based
CXF280 = test: Inhibition of cell proliferation of human colon CXF280 tumor xenograft in colony forming assay; type: functional, cell-based
PAXF736 = test: Inhibition of cell proliferation of human pancreas PAXF736 tumor xenograft in colony forming assay; type: functional, cell-based
[10] = Inhibition of cell proliferation in Burkitt's lymphoma cells; type: functional, cell-based, Homo sapiens
HT-29 [11] = test: Inhibition of cell proliferation of human colon HT-29X tumor xenograft in colony forming assay; type: functional, cell-based
MEXF989 = test: Inhibition of cell proliferation of human melanoma MEXF989 tumor xenograft in colony forming assay; type: functional, cell-based
MX1 = test: Inhibition of cell proliferation of human breast MXI tumor xenograft in colony forming assay; type: functional, cell-based
LXFL 529 = test: Inhibition of cell proliferation of human lung large cell LXFL529 tumor xenograft in colony forming assay; type: functional, cell-based
CXF1103 = test: Inhibition of cell proliferation of human colon CXF1103 tumor xenograft in colony forming assay; type: functional, cell-based
CCRF-CEM = test: Cytotoxic activity against human acute lymphoblastic leukemia (CCRF-CEM) cell line; type: functional, cell-based
HT-29 [12] = test: Cytotoxic activity against colon adenocarcinoma (HT-29) cell line; type: functional, cell-based, Homo sapiens
Method in brief: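 HT-29 colon adenocarcinoma cells in McCoy's 5A with 10% FCS, glutamine and penicillin/streptomycin, about 10 000 cells/well. After a 4 h preincubation, cells were exposed to compound (DMSO up to 0.5% final) for 72 h at 37 °C, 5% CO2. Readout was SRB assay. IC50 from dose-response curves; mean of at least three independent experiments run in duplicate.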

CXF158 = test: Inhibition of cell proliferation of human colon CXF158 tumor xenograft in colony forming assay; type: functional, cell-based
RXF 423 = test: Inhibition of cell proliferation of human renal RXF423 tumor xenograft in colony forming assay; type: functional, cell-based
OVXF1023 cell line = test: Inhibition of cell proliferation of human ovary OVXF1023 tumor xenograft in colony forming assay; type: functional, cell-based, Female gonad
OVXF1353 cell line = test: Inhibition of cell proliferation of human ovary OVXF1353 tumor xenograft in colony forming assay; type: functional, cell-based, Female gonad
[13] = as §1; type: functional, Homo sapiens
[14] = as §2; type: functional, Homo sapiens
[15] = as §3; type: functional, Homo sapiens
[16] = as §4; type: functional, Homo sapiens
[17] = as §5; type: functional, Homo sapiens
[18] = as §6; type: functional, Homo sapiens

In the case of “N-[(1E)-1-(3-methylpyrazin-2-yl)ethylidene]-3-azabicyclo[3.2.2]nonane-3-carbohydrazonothioic acid.chloro Cu(II)complex [listing 1 of 2 here]”, the Activity (lymphoma [1]) is reported as 9.81%, the Mean IC50 [2] is reported as 0.37 nM and the Activity (lymphoma [3]) is reported as 22.8%. It also gave an Activity (lymphoma [4]) of 29.8%, an Activity (lymphoma [5]) of 51.9% and an Activity (lymphoma [6]) of 49.3%. For the same compound, the Activity (lymphoma [7]) was 17% and the IC50 ratio [8] was 30.
With “N-[(1E)-1-(3-methylpyrazin-2-yl)ethylidene]-3-azabicyclo[3.2.2]nonane-3-carbohydrazonothioic acid.chloro Cu(II)complex [listing 2 of 2 here]” the IC50 (PAXF546) was 0.56 nM, the IC50 [9] was 180 nM and the IC50 (MCF7) was 0.21 nM. The IC50 (LXFS538) was 0.22 nM, the IC50 (MEXF276L) was 36 nM and the IC50 (CXF280) was < 0.1 nM. For the same compound, the IC50 (PAXF736) was < 0.1 nM, the IC50 [10] was 6 nM and the IC50 (HT-29 [11]) was 0.85 nM. For the same compound, the IC50 (MEXF989) was 3 nM, the IC50 (MX1) was 5 nM and the IC50 (LXFL 529) was < 0.1 nM. The IC50 (CXF1103) was < 0.1 nM and the IC50 (CCRF-CEM; ccrf-cem) was 6 nM.
For “N-[(1E)-1-pyrazin-2-ylethylidene]-3-azabicyclo[3.2.2]nonane-3-carbohydrazonothioic acid.chloro Cu(II)complex”, the IC50 (HT-29 [12]; ht-29) was < 10 nM and the IC50 (CCRF-CEM; ccrf-cem) was < 10 nM.
“N-[(1E)-1-(5-methylpyrazin-2-yl)ethylidene]-3-azabicyclo[3.2.2]nonane-3-carbohydrazonothioic acid.chloro Cu(II)complex [listing 1 of 2 here]” gave an Activity (lymphoma [1]) of 17.7%, a Mean IC50 [2] of 0.37 nM and an Activity (lymphoma [3]) of 25.9%. For the same compound, the Activity (lymphoma [4]) was 29.4%, the Activity (lymphoma [5]) was 53.1% and the Activity (lymphoma [6]) was 52.7%. For the same compound, the Activity (lymphoma [7]) was 19.9% and the IC50 ratio [8] was 495.
With `C/C(=N\N=C(/S)N1CC2CCC(CC2)C1)c1ccncn1` the IC50 (HT-29 [12]; Homo sapiens, HT-29) was 50 nM and the IC50 (CCRF-CEM; Homo sapiens, CCRF-CEM) was 20 nM.
With “N-[(1E)-1-(5-methylpyrazin-2-yl)ethylidene]-3-azabicyclo[3.2.2]nonane-3-carbohydrazonothioic acid.chloro Cu(II)complex [listing 2 of 2 here]” the IC50 (PAXF546) was 0.2 nM, the IC50 [9] was 2970 nM and the IC50 (MCF7) was < 0.1 nM. The IC50 (MEXF276L) was 14 nM, the IC50 (CXF280) was < 0.1 nM and the IC50 (PAXF736) was < 10 nM. It also gave an IC50 [10] of 6 nM, an IC50 (HT-29 [11]) of 1 nM and an IC50 (CXF158) of 0.13 nM. The IC50 (MEXF989) was 0.7 nM, the IC50 (RXF 423) was 4 nM and the IC50 (OVXF1023 cell line) was 10 nM. It also gave an IC50 (MX1) of 4 nM, an IC50 (HT-29 [12]; ht-29) of 4 nM and an IC50 (OVXF1353 cell line) of 24 nM. The IC50 (LXFL 529) was < 0.1 nM, the IC50 (CXF1103) was < 0.1 nM and the IC50 (CCRF-CEM; ccrf-cem) was 5 nM.
“N-[(1E)-1-(6-methylpyrimidin-4-yl)ethylidene]-3-azabicyclo[3.2.2]nonane-3-carbohydrazonothioic acid.chloro Cu(II)complex [listing 1 of 2 here]” gave an IC50 (PAXF546) of 3 nM, an IC50 [9] of 210 nM and an IC50 (MCF7) of 0.2 nM. It also gave an IC50 (CXF280) of 0.2 nM, an IC50 (PAXF736) of 15 nM and an IC50 (HT-29 [11]) of 5 nM. For the same compound, the IC50 (CXF158) was 2 nM, the IC50 (MEXF989) was 0.84 nM and the IC50 (RXF 423) was 26 nM. The IC50 (OVXF1023 cell line) was 15 nM, the IC50 (MX1) was 14 nM and the IC50 (HT-29 [12]; ht-29) was 4 nM. For the same compound, the IC50 (OVXF1353 cell line) was 19 nM, the IC50 (LXFL 529) was < 0.1 nM and the IC50 (CXF1103) was 0.11 nM. It also gave an IC50 (CCRF-CEM; ccrf-cem) of 10 nM.
With “N-[(1E)-1-(6-methylpyridazin-3-yl)ethylidene]-3-azabicyclo[3.2.2]nonane-3-carbohydrazonothioic acid.chloro Cu(II)complex” the IC50 (HT-29 [12]; ht-29) was 870 nM and the IC50 (CCRF-CEM; ccrf-cem) was 130 nM.
Copper(II) Complex gave an IC50 (HT-29 [12]; ht-29) of 1510 nM and an IC50 (CCRF-CEM; ccrf-cem) of 300 nM.
With `C/C(=N\N=C(/S)N1CC2CCC(CC2)C1)c1cnccn1` the IC50 (HT-29 [12]; Homo sapiens, HT-29) was 11 nM and the IC50 (CCRF-CEM; Homo sapiens, CCRF-CEM) was 11 nM.
For “N-[(1E)-1-(6-methylpyrimidin-4-yl)ethylidene]-3-azabicyclo[3.2.2]nonane-3-carbohydrazonothioic acid.chloro Cu(II)complex [listing 2 of 2 here]”, the Activity (lymphoma [1]) was 11.4%, the Mean IC50 [2] was 1 nM and the Activity (lymphoma [3]) was 21.7%. For the same compound, the Activity (lymphoma [4]) was 21.5%, the Activity (lymphoma [5]) was 64.5% and the Activity (lymphoma [6]) was 59.2%. For the same compound, the Activity (lymphoma [7]) was 13.6% and the IC50 ratio [8] was 11.7.
In the case of `NC(=O)NO` [HYDROXYUREA], the IC50 [9] is reported as 37200 nM, the Activity [13] is reported as 19.52% and the Activity [14] is reported as 38.22%. For the same compound, the Activity [15] was 45.1%, the Activity [16] was 48.2% and the IC50 ([10]; Homo sapiens) was 140000 nM. It also gave an Activity [17] of 21.27%, an Activity [18] of 11.9% and an IC50 ratio [8] of 0.26.
In the case of “N-[(1E)-1-pyrimidin-4-ylethylidene]-3-azabicyclo[3.2.2]nonane-3-carbohydrazonothioic acid.chloro Cu(II)complex”, the IC50 (HT-29 [12]; ht-29) is reported as < 10 nM and the IC50 (CCRF-CEM; ccrf-cem) is reported as < 10 nM.
